From ChEMBL document CHEMBL4513216, “Probing the Open Global Health Chemical Diversity Library for Multistage-Active Starting Points for Next-Generation Antimalarials” (ACS Infect Dis, 2020)

Test: Toxicity liver stage against HepG2, at 10uM
Type: cell-based
Design: test concentration 10 uM, cell line HepG2-A16-CD81EGFP
Conditions: human, HepG2-A16-CD81EGFP cells; read-out: INHIBITION
Method in brief: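 Uninfected HepG2-A16-CD81EGFP cells, 3 × 10^3 per well, 1536-well, plated on prespotted compound at 10 μM final, parasite-free screening media added to match infected plates; puromycin 10 μM positive, DMSO 0.5% negative; run in parallel with 48 h PbLuc assay at 37 °C, 5% CO2; viability by CellTiter-Glo luminescence, normalized to controls.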

SMILES | cytotoxicity at 10 µM [%]
CCN(CC1CCOC1)C(=O)Cn1nnn(-c2cccs2)c1=O (stereo not given) | -49.7
CS(=O)(=O)N1CCCC1c1cccc(Nc2nccs2)n1 (stereo not given) | -33.4
O=C1OC2(CCN(C(=O)C3NCCc4[nH]cnc43)CC2)c2ccccc21 (stereo not given) | -7.05
CSCc1cccc(C(=O)N2CCN(CC(C)O)CC2)c1 (stereo not given) | -5.31
Cc1nc[nH]c1CN(Cc1ccc(F)cc1)C1CC(C)(C)NC(C)(C)C1 | 0.92
CC1CCCN(Cc2ccc(CNC(=O)NCc3ccncc3)cc2)C1 (stereo not given) | 4.64
NC(=O)Nc1cccc(F)c1C(=O)NC1CCCC1 | -8.64
NC(=O)Nc1cccc(C(=O)N(Cc2ccc(F)cc2)C2CC2)c1 | -10.1
Cc1ccc(CN2CCOC(C)(c3cnn(C)c3)C2)cc1 (stereo not given) | -4.16
CS(=O)(=O)NCCNC(=O)C1(c2cccc(Cl)c2)CC1 | 5.63
O=C(c1cc2c(s1)CCN2C(=O)C1CC1)N1CCCC1 | 2.62
CS(=O)(=O)C1(CNCc2cccc(-n3cccn3)c2)CCOCC1 | -141
COc1cc(F)ccc1N(C)Cc1cccnc1 | -3.47
Cc1ccccc1C1(C(=O)NCCN(C)C)CCOCC1 | -1.95
CCNc1cc2c(nn1)CCN(C(=O)c1c(C)noc1C)C2 | -5.76
Cc1nc(CNC(=O)Nc2ccc(N(C)C)nc2)sc1C | -0.222
Cc1cc(F)ccc1CNCc1cccc(C(=O)N2CCCC2)c1 | -10.8
CN(C)C(=O)COC1COC2(CCN(c3cnccn3)CC2)C1 (stereo not given) | -6.29
COc1ccc2cnn(CC(=O)NCC3CCCO3)c(=O)c2c1OC (stereo not given) | 4.81
CCn1cc(NC(=O)NC2CCCc3c2cnn3CCO)cn1 (stereo not given) | 5.04
CCCc1nc(N2CCCC(C)C2)c2c(n1)c(C)nn2CC (stereo not given) | 15.6
CC(C)S(=O)(=O)N1CCC(c2cc3n(n2)[C@@H](C(F)(F)F)C[C@@H](C)N3)CC1 | -13.5

SMILES | cytotoxicity at 10 µM [%]
COCC1COCCC12CCN(C(=O)COc1ccccc1C)CC2 (stereo not given) | 2.08
O=C(NCC1CCOCC1)[C@@H]1C[C@@H]2CCN(Cc3ccco3)C[C@H]2O1 | -8.09
CCCC(=O)N1CC[C@@H]2[C@H](CC1)N(Cc1cccnc1)CCS2(=O)=O | -8.63
C=C(C)COc1ccccc1C(=O)N(C)C(C)c1c(C)n[nH]c1C (stereo not given) | 3.23
CC(NCc1ccncc1)c1cc(F)ccc1N1CCN(C)CC1 (stereo not given) | -2.98
Cn1cc(CN2CCCC23CCN(C(=O)c2ccncc2)CC3)cn1 | -3.51
CCOc1ccc(CN2CCN(C(=O)c3cc(C4CC4)[nH]n3)CC2)cc1 | 36.1
CN(Cc1cnn(C)c1)C(=O)NC1CCCC1 | 7.43
COCCN1CCc2cc(C(=O)O)c(NCC3CC3)nc2CC1 | 4.21
CS(=O)(=O)NC1CCc2[nH]c(=O)ccc2C1 (stereo not given) | 3.46
CC(NC(=O)C1CCN(S(N)(=O)=O)CC1)c1cccc(OC(F)F)c1 (stereo not given) | -8.5
COCCN(C)C[C@@H]1CN(c2nc(C)cc(C)n2)C[C@@H]1CO | -10.3
CC(C)(C)CC(NC(=O)N1CCS(=O)(=O)CC1)C(F)(F)F (stereo not given) | 0.106
COC(C)c1noc(CN(C)c2ncccn2)n1 (stereo not given) | 7.33
CN(C)C(=O)c1cccc(CCNc2ccccc2S(C)(=O)=O)c1 | 11.5
COC1CCN(C(=O)CCn2cccn2)CC1 | -13.4
CCc1noc(CC)c1CNC(=O)Nc1ccc2[nH]nnc2c1 | 6
COc1cccc(CC(=O)N2CCCC(c3nncn3C)C2)c1 (stereo not given) | -20.2
COCC1CC2(CCN(S(=O)(=O)C3CC3)CC2)CN1c1ncccn1 (stereo not given) | -2.01
CCCc1cc(C(=O)N2C[C@@H](C)[C@](O)(C3CCC3)C2)[nH]n1 | 10.1
O=C1[C@@H]2CCN(CC3CCOCC3)C[C@@H]2OCCN1c1ccccc1 | -5.21
CCn1c(C)cc(C(=O)N2CCC(NC(=O)c3cc(C)no3)CC2)c1C | -1.1

SMILES | cytotoxicity at 10 µM [%]
CC1=Nc2c(c(=O)[nH]n2C(C)C)C(c2ccc3c(c2)n(C)c(=O)n3C)S1 (stereo not given) | 3.75
Cc1cc(C)n(-c2cncc(NCCNC(=O)C(C)C)n2)n1 | -2.91
CN(Cc1cc[nH]n1)C(=O)c1cn(Cc2ccccc2Cl)nn1 | 7.59
O=C(Cn1cc(-c2ccccc2)ncc1=O)NC1CCCCC1 | -8.03
CC(C)n1cnnc1CN(C)C(=O)c1ccc[nH]1 | -0.371
CN(c1nc(Cn2cc(Br)ccc2=O)cs1)C1CC1 | 8.34
CS(=O)(=O)c1cccc(C(=O)NCC2(c3ccccc3)CC2)c1 | 1.47
NC(=O)c1ccc(N2CCN(Cc3cccc4nsnc34)CC2)nc1 | 34.1
O=C1CN(C(=O)CCn2c(C(F)(F)F)cc3cccnc32)CCN1 | -13
COCC(=O)NCc1cc(=O)n2c(n1)CN(Cc1cccs1)CCC2 | -96.5
CCc1c(C)nc2n(c1=O)CC(C(=O)Nc1ccccc1C)CS2 (stereo not given) | -1.38
Cc1c(CNC(=O)NCc2cccc(-n3cncn3)c2)cnn1C | 1.78
CCc1sc(-c2nnc(CNCCn3cccn3)o2)cc1C | 5.05
CC(C)C(CNCc1cccc2c1OCO2)N1CCOCC1 (stereo not given) | -49.1
Cc1ccc(CN2CCC3(CC2)CC(CC(=O)NC(C)C)CO3)s1 (stereo not given) | -1.72
O=C(O)c1ccnc(-c2ccnc(NCCc3ccc(F)cc3)n2)c1 | 1.74
O=C(C[C@@H]1COC[C@H]2CN(Cc3ccncc3)C[C@@H]12)N1CCOCC1 | 6.59
Cc1ccc(N2CCO[C@H]3CN(Cc4ccc(F)cc4)C[C@H]32)nn1 | -88.6
CC(=O)c1c(O)n(C)c2ccc(C)cc12 | 8.58
OCCOc1ccc(NCc2cccc3cn[nH]c23)cn1 | -4.13
Cc1ccccc1-c1cc(NC(=O)NC2CC2)n(CCO)n1 | 8.09
COc1cccc(COC(C)C(=O)N(C)Cc2nnc3n2CCC3)c1 (stereo not given) | 6.32

SMILES | cytotoxicity at 10 µM [%]
CNS(=O)(=O)CC(=O)NCc1cc2c(s1)CCC(C)(C)C2 | 3.15
COc1ccc(-c2nc3c([nH]2)CCNC3C(=O)O)c2ccccc12 (stereo not given) | 8.63
CN(C)C(C(=O)NCC1(N(C)C)CCOCC1)c1ccccc1F (stereo not given) | 2.2
Cc1c(-c2c(-c3ccccc3)ncn2[C@@H](C(=O)O)[C@H](C)O)cnn1C | -7.67
CCn1c(C2CCN(C(=O)c3cc(Cl)no3)CC2)nn(C)c1=O | -10.5
CN(C)C(=O)CN1C[C@H]2CCN(Cc3ccccc3)CC[C@H]2S1(=O)=O | 9.82
COCCN(C)C(=O)c1ccccc1-n1cc(CN(C)C)cn1 | -29.5
CC(C)CCS(=O)(=O)CC(=O)N1CCCC1c1cnn(C)c1 (stereo not given) | 0.528
Cc1nc(C(=O)N2CCN(S(C)(=O)=O)CC2)c(-c2ccccc2)s1 | 3.23
CCN(Cc1ccccc1)S(=O)(=O)C1CCS(=O)(=O)CC1 | 5.44
Cc1occc1CNc1ncccc1S(N)(=O)=O | -149
COCCSCC(=O)NCc1ccc(N(C)C)nc1 | 9.15
CCc1cc(=O)n(CC(=O)N2CCCC2)c(-c2cccc(F)c2)n1 | 6.75
CCN1CCCC(CNC(=O)CCc2ccc(OC)c(F)c2)C1 (stereo not given) | -3.42
COC(=O)c1ccc(NC(=O)CCc2ccco2)cc1 | -10.5
O=S(=O)(N1CCCC1)N(Cc1ccccc1)CC1CCCO1 (stereo not given) | -0.966
Cc1csc2c(C3CCN(C(=O)Cn4cncn4)CC3)nc(C)n12 | 6.28
Cc1nc(C2CCCN2C(=O)CNS(C)(=O)=O)no1 (stereo not given) | 17.1
c1cnc(NCCCOC2CCOCC2)nc1 | -2.96
CCn1c(=O)nc(N)c2c(-c3ccc(OC)cc3)csc21 | -32.8
COCc1nc(C(=O)N2CCCC(n3cccn3)C2)cs1 (stereo not given) | -7.42
CC(C)C(C(=O)N1CCCN(Cc2nccn2C)CC1)N1CCCC1 (stereo not given) | -13

SMILES | cytotoxicity at 10 µM [%]
CN1CCN(C[C@@H]2CN(C3Cc4ccccc4C3)C[C@@H]2CO)CC1 | 8.29
NS(=O)(=O)c1cccnc1NCc1ccco1 | -8.21
O=C(c1cccnc1)N1CCO[C@@H]2CNC[C@@H]21 | -103
Cn1cc(CCCN2CCN(Cc3cccc(O)c3)CC2)cn1 | -52.5
CCOc1ncccc1CNCc1c(C(C)C)nn(C)c1N(C)C | -8.19
CC(C)(C)CN(CCC#N)Cn1cc(Cl)cn1 | 6.29
NC1(CN2CCOCC2)CCCCC1 | 1.72
Cc1nc(CN2C(=O)C[C@@H]3[C@@H]2CCN3CC2CCOCC2)cs1 | -135
O=C(Nc1ccccc1)N1C[C@@H]2CC[C@H]1CN(Cc1ccccc1)C2 | 1.93
CC(C)(C)C(C#N)NC(=O)c1ccc(Oc2cccnc2)cc1 (stereo not given) | 5.21
CCC(C)N(C)C(=O)Nc1ccc(N2CCSCC2)cc1C (stereo not given) | -12.5
CNS(=O)(=O)c1ccc(CNC(=O)NCC2CCOC2)cc1 (stereo not given) | -2.65
O=C(NCc1csc2ccc(Cl)cc12)c1cc2n(n1)CCNC2 | -0.699
CC(C)CN1CCCC1c1ccc(C(=O)Nc2cc[nH]n2)s1 (stereo not given) | 10.3
Cc1cc(C(F)(F)F)nn1C(C)C(=O)Nc1ccc(Cl)cn1 (stereo not given) | 11.6
O=C(c1cnco1)N1CCC(Cc2ccc3ncccc3c2)CC1 | 7.22
COCCN1C[C@H]2CN(C(=O)c3ccc4c(c3)OCO4)CCN2C1=O | 13.7
CO[C@H]1CCN(C(=O)c2ccsc2)[C@@H]2CN(CC3CC3)C[C@H]12 | 1.64
CNC(=O)c1ccc(C2CCCN(C(=O)c3sc(C)nc3C)C2)nc1 (stereo not given) | -36.5
Cc1nc(CN2CCN(C(=O)NC(C)Cn3ccnc3)CC2)cs1 (stereo not given) | -5.28
Cc1noc([C@@]23CCO[C@@H]2CCN(CC2CCOCC2)C3)n1 | -2.1
Cc1ccc(C(=O)NCCC2CN(C3CCCC3)CCO2)c(C)c1 (stereo not given) | -3.76
